Only some compounds are listed: those with a hit (about 2.1% of all), similar ones and a draw of the others.
RanGTP-Imp inh: inhibitors of RanGTP-importin-beta interaction, primary screen, biochemical, FRET, CFP-Ran, YFP-importin-beta, homogeneous; cell-free CFP-Ran/YFP-importin-beta FRET ratio; inhibition, % (test concentration not listed); hit rate 1.1% among 300,000;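 active means more than half of the replicate wells show a fall in the fluorescence ratio signal beyond about 16%, limit read from the data, passing the limit was not always enough; inconclusive means exactly half of the replicate wells pass the set limit; inactive means fewer than half of replicates pass the limit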
m-calpain inh: calpain II (pig) inhibition; hit rate 0.37% among 220,000; purified calpain II, fluorogenic peptide substrate, 30 min; inhibition, % at 16 µM;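 active means inhibition above about 50%, limit read from the data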
Runt-SMMHC FRET: blocks binding of human RUNX1 Runt domain to CBFb-SMMHC; Q01196+Q13951; Cerulean-Runt/Venus-CBFb-SMMHC FRET ratio 530/480, 1 h; inhibition, % at 20 µM; hit rate 0.74% among 220,000; AID 1434;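 active means mean inhibition across duplicate retests at 20 µM reaching about 50%, limit read from the data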;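 further: inhibitors lower the FRET ratio by blocking Runt binding to CBFb-SMMHC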
FAS TE block: FAS thioesterase (human) inhibition; recombinant FAS-TE, OMFH fluorogenic substrate, fluorescence endpoint; AID 602261; hit rate 0.67% among 360,000; P49327; inhibition, % at 15 µM;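 active means compounds whose normalised, plate-corrected inhibition of enzyme fluorescence in the single-dose primary screen is 50% or more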
Target sequence (P49327 whole entry, looked up): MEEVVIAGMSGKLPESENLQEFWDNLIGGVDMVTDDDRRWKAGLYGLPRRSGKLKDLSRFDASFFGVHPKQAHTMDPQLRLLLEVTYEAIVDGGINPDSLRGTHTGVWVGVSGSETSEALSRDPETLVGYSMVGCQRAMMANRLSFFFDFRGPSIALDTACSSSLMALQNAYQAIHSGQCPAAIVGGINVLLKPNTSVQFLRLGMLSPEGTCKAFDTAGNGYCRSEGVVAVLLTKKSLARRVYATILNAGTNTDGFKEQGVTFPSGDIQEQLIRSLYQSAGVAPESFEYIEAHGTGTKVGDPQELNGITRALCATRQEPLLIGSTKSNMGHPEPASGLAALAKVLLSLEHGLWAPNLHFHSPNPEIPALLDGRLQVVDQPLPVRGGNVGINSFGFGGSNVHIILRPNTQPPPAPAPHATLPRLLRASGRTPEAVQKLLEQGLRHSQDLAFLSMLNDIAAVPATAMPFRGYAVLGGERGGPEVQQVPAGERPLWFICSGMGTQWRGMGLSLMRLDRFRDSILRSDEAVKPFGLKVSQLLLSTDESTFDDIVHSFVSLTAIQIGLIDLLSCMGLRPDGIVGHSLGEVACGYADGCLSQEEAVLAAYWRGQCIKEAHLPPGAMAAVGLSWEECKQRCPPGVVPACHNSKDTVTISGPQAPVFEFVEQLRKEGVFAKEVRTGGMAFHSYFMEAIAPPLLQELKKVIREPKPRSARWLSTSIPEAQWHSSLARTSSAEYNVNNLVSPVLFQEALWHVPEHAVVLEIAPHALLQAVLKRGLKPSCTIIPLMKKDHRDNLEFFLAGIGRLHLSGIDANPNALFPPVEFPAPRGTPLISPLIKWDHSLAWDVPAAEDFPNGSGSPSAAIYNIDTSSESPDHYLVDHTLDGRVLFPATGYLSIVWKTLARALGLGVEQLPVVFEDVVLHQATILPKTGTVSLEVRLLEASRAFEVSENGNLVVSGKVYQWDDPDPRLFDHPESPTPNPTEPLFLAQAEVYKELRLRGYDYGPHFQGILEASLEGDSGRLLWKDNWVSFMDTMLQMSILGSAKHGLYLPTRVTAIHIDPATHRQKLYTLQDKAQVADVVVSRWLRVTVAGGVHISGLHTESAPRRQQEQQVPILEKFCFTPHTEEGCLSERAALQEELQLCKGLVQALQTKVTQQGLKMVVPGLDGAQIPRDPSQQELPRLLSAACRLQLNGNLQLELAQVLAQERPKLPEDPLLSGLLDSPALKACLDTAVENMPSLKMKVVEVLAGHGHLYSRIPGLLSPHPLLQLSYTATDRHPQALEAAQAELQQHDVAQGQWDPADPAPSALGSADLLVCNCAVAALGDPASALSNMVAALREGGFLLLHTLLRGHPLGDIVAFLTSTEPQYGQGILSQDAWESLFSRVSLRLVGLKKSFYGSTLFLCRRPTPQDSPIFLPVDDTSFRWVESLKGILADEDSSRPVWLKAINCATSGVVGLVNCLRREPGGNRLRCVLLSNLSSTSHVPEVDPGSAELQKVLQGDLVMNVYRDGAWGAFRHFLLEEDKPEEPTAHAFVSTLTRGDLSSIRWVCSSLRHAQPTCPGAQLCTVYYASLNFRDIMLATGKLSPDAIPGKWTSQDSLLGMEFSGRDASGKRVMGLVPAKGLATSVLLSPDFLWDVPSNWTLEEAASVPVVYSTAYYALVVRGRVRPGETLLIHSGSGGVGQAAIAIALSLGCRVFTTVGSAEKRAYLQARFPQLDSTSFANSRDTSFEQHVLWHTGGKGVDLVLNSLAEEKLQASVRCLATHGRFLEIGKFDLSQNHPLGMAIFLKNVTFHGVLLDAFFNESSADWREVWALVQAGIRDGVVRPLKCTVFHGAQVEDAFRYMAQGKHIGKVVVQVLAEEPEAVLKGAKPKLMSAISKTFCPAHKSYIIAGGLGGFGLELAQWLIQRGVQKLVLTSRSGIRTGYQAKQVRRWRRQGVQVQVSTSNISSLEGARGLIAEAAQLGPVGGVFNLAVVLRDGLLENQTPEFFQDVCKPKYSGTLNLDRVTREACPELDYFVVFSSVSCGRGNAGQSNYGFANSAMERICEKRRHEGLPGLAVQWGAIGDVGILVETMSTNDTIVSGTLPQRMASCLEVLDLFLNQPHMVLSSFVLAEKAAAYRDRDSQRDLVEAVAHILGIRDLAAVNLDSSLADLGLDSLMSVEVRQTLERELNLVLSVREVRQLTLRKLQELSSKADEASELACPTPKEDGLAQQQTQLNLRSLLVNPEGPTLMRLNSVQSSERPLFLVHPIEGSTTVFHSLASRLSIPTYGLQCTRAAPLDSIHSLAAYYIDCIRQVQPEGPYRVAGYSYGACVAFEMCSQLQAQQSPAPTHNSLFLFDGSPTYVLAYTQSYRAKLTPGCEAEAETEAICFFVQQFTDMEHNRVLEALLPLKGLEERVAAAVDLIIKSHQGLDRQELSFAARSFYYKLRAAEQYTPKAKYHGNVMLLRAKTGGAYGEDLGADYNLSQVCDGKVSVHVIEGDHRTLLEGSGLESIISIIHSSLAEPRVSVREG
Runt-CBFb FRET: inhibitors of human RUNX1 Runt domain binding to CBFb; AID 1496; hit rate 0.46% among 220,000; Cerulean-Runt/Venus-CBFb FRET ratio 530/480, 1 h; inhibition, % at 20 µM; Q01196+Q13951;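 active means inhibition over about 50% at 20 µM in the single-dose screen, limit read from the data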
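System: Cerulean-labeled Runt domain protein | Quantity: 100 nM of each labeled protein | Schedule: 1 h compound exposure, room temperature | Detection: Fluorescence energy transfer, 422 nm excitation, 530/480 nm emission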
Hits are given with their value; 0 = inactive; ? = inconclusive; - = no result shown.

SMILES	RanGTP-Imp inh	m-calpain inh	Runt-SMMHC FRET	FAS TE block	Runt-CBFb FRET
CCN1/C(=C2/SC(=S)N(NC(C)=O)C2=O)Sc2ccc(Cl)cc21	33	-	-	0	-
C[C@H]1NC(=O)[C@@]2(C)[C@H](c3ccccc3)[C@H]3COc4ccccc4[C@@H]3N2C1=O	-	-	-	0	-
O=C(Nc1ccccc1N1CCOCC1)C1=NN(c2ccccc2)C(=O)CC1	-	-	-	0	-
CCCC(=O)Nc1ccc(Sc2ccc([N+](=O)[O-])cc2)cc1	?	58.0	0	0	0
CCN(CC)CCCNC(=O)c1cc(-c2ccccc2)c(N2CCCCC2)s1	0	-	-	0	-
Cc1ccc(NC(=O)COC(=O)CC2CCCC2)cc1F	-	-	-	0	-
O=C(O)c1cc(N/N=C/C=C/c2ccccc2)ccc1Cl	0	0	87.4	0	0
COC(=O)C1CC2=C(CCCC2=O)N(c2ccccc2)C1=O (centres undefined)	-	-	-	0	-
CC(=O)NCCN=Cc1sc2ccccc2c1O	30.8	0	60.2	0	0
O=C(NCCc1nc2ccccc2[nH]1)c1ccc(Cl)c([N+](=O)[O-])c1	0	0	0	0	0
COc1cc(-c2ccc3c(=O)c4ccccc4n(C)c3c2)cc(OC)c1OC	57	-	-	0	-
CCc1cccc2c1NC(=O)C21OCCO1	0	-	-	0	-
N#C/C(=C/c1ccc(N2CCCCCC2)o1)c1ccc(F)cc1	27	0	-	0	-
COC(=O)[C@]1(Cc2ccccc2)N[C@H](CN(C)C(=O)Nc2ccc(C)cc2)[C@@H]2C(=O)N(C)C(=O)[C@@H]21	-	-	-	0	-
CCOc1ccc(NS(=O)(=O)c2coc(C(N)=O)c2)cc1	?	-	-	0	-
CCN(C(=O)CN1CCc2ccccc21)c1c(N)n(Cc2ccccc2)c(=O)[nH]c1=O	0	0	57.0	0	0
COc1ccc(C2CC(c3cccs3)=NN2C(=O)CSc2nc(=O)n3ccccc3n2)cc1 (centres undefined)	0	-	-	0	-
Cc1cccn2c(=O)c3cc(C(=O)NCC4CCCO4)c(=N)n(CCc4ccccc4)c3nc12 (centres undefined)	176.1	-	-	0	-
CCCCn1c(NS(=O)(=O)c2ccccc2)c(S(=O)(=O)c2ccc(C)cc2)c2nc3ccccc3nc21	51	0	53	0	0
Cc1cc(C)c(S(=O)(=O)N2CCN(c3ccc([N+](=O)[O-])c(-n4nc(C)cc4C)c3)CC2)c(C)c1	?	0	0	0	0
Cc1cc(=O)n2ccccc2c1C#N	0	0	0	0	0
CCOc1ccccc1Cn1c(=O)sc2ccccc21	0	51	0	0	0
COc1ccc(/C=N\NC(=O)c2ccccc2F)cc1COc1ccc(F)cc1F	0	-	-	0	-
CN1CCc2c(sc3nc(SCC(=O)NCc4ccco4)n(-c4ccccc4)c(=O)c23)C1	25.4	-	-	0	-
C#CCOc1c(Cl)cc(C2C3=C(CCCC3=O)N(CC(=O)O)C3=C2C(=O)CCC3)cc1OC	127	-	-	0	-
SMILES	RanGTP-Imp inh	m-calpain inh	Runt-SMMHC FRET	FAS TE block	Runt-CBFb FRET
C=CCNC(=S)N/N=C/c1cccc([N+](=O)[O-])c1	0	64	0	0	0
CCc1ccc(/C=C2\Oc3cc(OC(=O)N4CCOCC4)ccc3C2=O)cc1	0	0	0	0	0
CN1CCc2c(sc3c2c(=O)n(-c2cccc(Cl)c2)c2nncn32)C1	0	-	-	0	-
CC1(C)N([O-])c2cc([N+](=O)[O-])ccc2[N+]1=O	-	0	85	-	63
O=C(CCCOc1ccc(Cl)cc1)NC1CCCCC1	?	-	-	0	-
COCCC(=O)N1CCC(n2nccc2NC(=O)CCc2ccccc2)CC1	0	-	-	0	-
CC(=O)Nc1ccc2c3c(cccc13)C(=O)N(c1ccccc1)C2=O	72.9	0	87.2	0	0
COCC(C)NC(=O)c1cc2c(ccc3ccccc32)oc1=O (centres undefined)	29	-	-	0	-
Cc1ccc(S(=O)(=O)C(C#N)c2nc3ccccc3nc2OCCO)cc1 (centres undefined)	26	0	0	0	0
NC(=O)c1cc2ccc(O)cc2oc1=NCc1ccccc1	181	0	83	0	0
O=C(CSc1ccc2nnc(CCNC(=O)c3ccccc3)n2n1)NCc1ccccc1	0	-	-	0	-
COc1ccc2sc3ccccc3c(=O)c2c1	95	0	0	0	0
O=C1/C(=C\c2ccccc2)CCC/C1=C/c1ccccc1	-	-	-	0	-
CCN(c1ccccc1)S(=O)(=O)c1ccc(Cl)c(C(=O)N2CCCC2)c1	-	-	-	0	-
Cc1ccc2nc3c(cc(C(=O)NCC4CCCO4)c(=N)n3CC3CCCO3)c(=O)n2c1 (centres undefined)	175	-	-	0	-
CCCCn1c(NC(=O)c2ccco2)c(S(=O)(=O)c2ccc(C)cc2)c2nc3ccccc3nc21	49	0	0	0	0
COc1cccc(C(=O)N2c3ccccc3Sc3ccccc32)c1	0	52	0	0	0
COc1ccc(OC)c(Nc2cc3ccccc3c(=O)[nH]2)c1	?	-	-	0	-
N/C(=N\NC(=O)c1cccs1)c1cc2ccccc2oc1=O	?	0	0	0	0
COc1ccc(-c2cc(Cl)cc3c(=O)c4ccccc4n(C)c23)cc1F	112	-	-	0	-
Cc1cccc2cc3c(NC(=O)C(C)(C)C)nn(CC(C)C)c3nc12	79.8	-	-	0	-
CCn1cc(S(=O)(=O)Nc2cc(C(=O)OC)ccc2C)cn1	32	-	-	0	-
O=C(N=Nc1c(O)[nH]c2ccc([N+](=O)[O-])cc12)c1cc(-c2ccccc2Cl)nc2ccccc12	-	69	0	0	0
COC(=O)c1cc(S(=O)(=O)Nc2cc(S(=O)(=O)N(C)C)ccc2C)oc1C	0	0	0	0	0
C=CCOc1ccc(C2C(C(=O)c3cccs3)=C(O)C(=O)N2c2nnc(C)s2)cc1 (centres undefined)	0	-	-	0	-
SMILES	RanGTP-Imp inh	m-calpain inh	Runt-SMMHC FRET	FAS TE block	Runt-CBFb FRET
COC(=O)c1ccc2nc(Nc3nc4c(F)cc(F)cc4s3)sc2c1	71	0	0	0	0
O=C(O)c1cc(N/N=C/c2ccc(OCc3ccccc3)cc2)ccc1Cl	0	0	0	0	0
COc1ccc(C2c3ccc(O)cc3Oc3ncn4nc(-c5cccnc5)nc4c32)cc1OC (centres undefined)	?	0	0	0	0
CCCC(=O)Nc1ccc(Cl)c(NC(=S)NC(=O)c2cc3ccccc3o2)c1	0	52.0	0	0	0
Cc1ccc(N(C(=O)CCl)C(C(=O)NC2CCCCC2)c2cccnc2)cc1C (centres undefined)	0	102.1	0	-	0
Oc1ccc(CCNc2c3ccccc3nc3ccccc23)cc1O	103.3	-	-	0	-
Cc1ccccc1C(=O)NCC(=O)OC(C)C(=O)NC(C)CCc1ccccc1 (centres undefined)	-	-	-	0	-
Cc1ccsc1/C=C1\Oc2cc(O)ccc2C1=O	-	-	-	0	-
COc1cc2ccccc2cc1C(=O)Nc1sc2c(c1C(N)=O)CCN(C(C)C)C2	47	-	-	0	-
Cc1cccc(C2=NN(c3ccccc3)[C@@H](C(=O)N3CCOC3=O)[C@@H]2c2ccc(F)cc2)c1	-	-	-	0	-
